Assay results reported in ChEMBL document CHEMBL4190394, “Discovery of Novel Pazopanib-Based HDAC and VEGFR Dual Inhibitors Targeting Cancer Epigenetics and Angiogenesis Simultaneously” (J Med Chem, 2018).
Active and inactive are the calls of the source. No cut-off for these calls is given here.

Tests used:
Histone deacetylase = type: protein assay, Homo sapiens
[1] = biological target: T1, Vascular endothelial growth factor receptor 2 (Homo sapiens, UniProt P35968); test: Inhibition of VEGFR-2 (unknown origin) at 0.2 uM after 40 mins by kinase-Glo assay relative to control
T1 sequence (P35968 whole entry): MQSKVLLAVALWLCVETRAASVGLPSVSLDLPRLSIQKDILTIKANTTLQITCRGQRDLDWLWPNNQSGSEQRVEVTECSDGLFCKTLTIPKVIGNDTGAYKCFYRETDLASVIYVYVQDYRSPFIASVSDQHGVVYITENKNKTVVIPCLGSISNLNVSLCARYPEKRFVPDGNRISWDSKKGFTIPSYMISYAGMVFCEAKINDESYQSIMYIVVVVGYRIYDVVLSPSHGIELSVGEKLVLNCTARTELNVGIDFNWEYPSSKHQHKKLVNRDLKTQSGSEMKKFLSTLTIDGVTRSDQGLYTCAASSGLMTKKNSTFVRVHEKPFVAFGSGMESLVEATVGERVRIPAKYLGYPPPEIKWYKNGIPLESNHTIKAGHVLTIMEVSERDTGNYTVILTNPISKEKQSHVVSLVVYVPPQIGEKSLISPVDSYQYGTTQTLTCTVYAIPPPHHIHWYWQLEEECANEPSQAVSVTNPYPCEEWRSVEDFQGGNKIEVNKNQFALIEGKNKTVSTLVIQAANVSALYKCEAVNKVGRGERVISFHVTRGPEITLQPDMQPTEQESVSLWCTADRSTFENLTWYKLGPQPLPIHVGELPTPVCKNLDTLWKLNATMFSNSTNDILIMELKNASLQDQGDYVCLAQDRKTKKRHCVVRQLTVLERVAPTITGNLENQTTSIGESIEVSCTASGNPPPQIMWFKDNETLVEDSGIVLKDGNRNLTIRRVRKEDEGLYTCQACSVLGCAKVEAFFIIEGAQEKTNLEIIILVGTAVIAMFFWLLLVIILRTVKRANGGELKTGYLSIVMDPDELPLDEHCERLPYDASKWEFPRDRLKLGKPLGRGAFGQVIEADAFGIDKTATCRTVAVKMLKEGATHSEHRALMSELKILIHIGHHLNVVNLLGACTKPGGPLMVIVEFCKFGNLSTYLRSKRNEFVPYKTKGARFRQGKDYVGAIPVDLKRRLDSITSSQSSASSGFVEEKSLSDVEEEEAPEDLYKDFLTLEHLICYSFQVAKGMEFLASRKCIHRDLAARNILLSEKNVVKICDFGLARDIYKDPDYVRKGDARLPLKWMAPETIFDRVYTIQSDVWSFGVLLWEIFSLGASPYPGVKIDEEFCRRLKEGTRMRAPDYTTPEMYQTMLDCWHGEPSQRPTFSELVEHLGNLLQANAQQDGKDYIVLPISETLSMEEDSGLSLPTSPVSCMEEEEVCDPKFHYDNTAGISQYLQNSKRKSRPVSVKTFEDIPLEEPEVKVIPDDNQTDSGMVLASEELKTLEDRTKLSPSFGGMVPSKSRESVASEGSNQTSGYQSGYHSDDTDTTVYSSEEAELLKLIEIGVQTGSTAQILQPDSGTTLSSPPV
Procedure, shortened: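 VEGFR-2 tested at a single 200 nM concentration in a Kinase-Glo assay. Compound, kinase, substrate and ATP incubated 40 min at room temperature, then Kinase-Glo reagent added for 15 min and luminescence read. Inhibition rate reported. Replicates n ≥ 2.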

HeLa = test: Antiproliferative activity against human HeLa cells after 72 hrs by MTT assay; type: functional, cell-based
MDA-MB-231 = test: Antiproliferative activity against human MDA-MB-231 cells after 72 hrs by MTT assay; type: functional, cell-based; conditions: MDA-MB-231, 72 h
K562 = test: Antiproliferative activity against human K562 cells after 72 hrs by MTT assay; type: functional, cell-based; conditions: K562, 72 h
Histone deacetylase 1 = Histone deacetylase 1 (Homo sapiens, UniProt Q13547); test: Inhibition of HDAC1 (unknown origin) using fluorogenic substrate preincubated for 5 mins followed by substrate addition measured after 30 mins by fluorescence-based assay
Histone deacetylase 1, sequence (Q13547 whole entry): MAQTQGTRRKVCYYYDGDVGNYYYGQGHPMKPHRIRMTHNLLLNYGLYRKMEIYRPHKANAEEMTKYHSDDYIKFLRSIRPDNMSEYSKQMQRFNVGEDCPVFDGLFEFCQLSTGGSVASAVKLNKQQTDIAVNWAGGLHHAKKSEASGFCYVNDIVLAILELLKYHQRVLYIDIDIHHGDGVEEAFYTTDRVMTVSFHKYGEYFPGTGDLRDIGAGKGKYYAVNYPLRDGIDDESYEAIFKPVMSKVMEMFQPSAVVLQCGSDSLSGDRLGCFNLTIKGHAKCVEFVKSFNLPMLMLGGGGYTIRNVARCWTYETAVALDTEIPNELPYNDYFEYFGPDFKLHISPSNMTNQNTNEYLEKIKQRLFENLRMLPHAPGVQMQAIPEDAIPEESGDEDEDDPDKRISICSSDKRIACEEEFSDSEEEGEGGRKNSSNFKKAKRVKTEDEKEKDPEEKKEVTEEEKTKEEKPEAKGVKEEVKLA

[2] = biological target: Platelet-derived growth factor receptor beta (Homo sapiens, UniProt P09619); test: Inhibition of PDGFRbeta (unknown origin) after 40 mins by kinase-Glo assay
Platelet-derived growth factor receptor beta, sequence (P09619 whole entry): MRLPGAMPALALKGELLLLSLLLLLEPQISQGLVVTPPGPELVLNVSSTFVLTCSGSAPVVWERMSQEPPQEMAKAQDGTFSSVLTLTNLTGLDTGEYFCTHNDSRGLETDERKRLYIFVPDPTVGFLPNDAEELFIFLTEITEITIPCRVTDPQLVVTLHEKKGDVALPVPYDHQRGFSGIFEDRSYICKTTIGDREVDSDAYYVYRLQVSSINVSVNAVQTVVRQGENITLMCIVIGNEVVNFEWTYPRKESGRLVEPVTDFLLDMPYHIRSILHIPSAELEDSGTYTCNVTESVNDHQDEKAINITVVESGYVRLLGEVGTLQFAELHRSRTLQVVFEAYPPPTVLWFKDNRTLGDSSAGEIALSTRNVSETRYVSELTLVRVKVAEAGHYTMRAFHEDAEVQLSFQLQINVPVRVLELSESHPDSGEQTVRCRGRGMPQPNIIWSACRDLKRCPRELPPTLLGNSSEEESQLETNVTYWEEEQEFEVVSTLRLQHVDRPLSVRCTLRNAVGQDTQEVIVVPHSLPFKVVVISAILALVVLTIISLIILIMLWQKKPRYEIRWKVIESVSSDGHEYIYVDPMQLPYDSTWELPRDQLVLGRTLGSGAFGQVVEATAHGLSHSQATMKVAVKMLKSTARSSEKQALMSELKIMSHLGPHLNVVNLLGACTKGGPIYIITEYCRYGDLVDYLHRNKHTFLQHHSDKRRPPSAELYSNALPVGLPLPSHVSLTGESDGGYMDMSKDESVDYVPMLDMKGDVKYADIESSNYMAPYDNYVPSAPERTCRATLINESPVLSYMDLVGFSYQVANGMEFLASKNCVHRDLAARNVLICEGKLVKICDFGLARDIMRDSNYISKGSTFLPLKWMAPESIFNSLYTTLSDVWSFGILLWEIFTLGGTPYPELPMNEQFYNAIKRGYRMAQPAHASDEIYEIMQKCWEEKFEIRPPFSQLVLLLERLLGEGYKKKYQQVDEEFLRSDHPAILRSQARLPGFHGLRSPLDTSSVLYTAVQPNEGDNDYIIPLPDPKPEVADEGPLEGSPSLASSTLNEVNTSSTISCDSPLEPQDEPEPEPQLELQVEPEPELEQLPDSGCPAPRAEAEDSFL
Procedure, shortened: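 Kinase-Glo luminescent assay run by a contract lab. Compound, kinase, substrate and ATP diluted in kinase buffer and incubated 40 min at room temperature. IC50 obtained by nonlinear regression of normalized dose–response.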

[3] = biological target: Macrophage colony-stimulating factor 1 receptor (Homo sapiens, UniProt P07333); test: Inhibition of C-fms (unknown origin) after 40 mins by kinase-Glo assay
Macrophage colony-stimulating factor 1 receptor, sequence (P07333 whole entry): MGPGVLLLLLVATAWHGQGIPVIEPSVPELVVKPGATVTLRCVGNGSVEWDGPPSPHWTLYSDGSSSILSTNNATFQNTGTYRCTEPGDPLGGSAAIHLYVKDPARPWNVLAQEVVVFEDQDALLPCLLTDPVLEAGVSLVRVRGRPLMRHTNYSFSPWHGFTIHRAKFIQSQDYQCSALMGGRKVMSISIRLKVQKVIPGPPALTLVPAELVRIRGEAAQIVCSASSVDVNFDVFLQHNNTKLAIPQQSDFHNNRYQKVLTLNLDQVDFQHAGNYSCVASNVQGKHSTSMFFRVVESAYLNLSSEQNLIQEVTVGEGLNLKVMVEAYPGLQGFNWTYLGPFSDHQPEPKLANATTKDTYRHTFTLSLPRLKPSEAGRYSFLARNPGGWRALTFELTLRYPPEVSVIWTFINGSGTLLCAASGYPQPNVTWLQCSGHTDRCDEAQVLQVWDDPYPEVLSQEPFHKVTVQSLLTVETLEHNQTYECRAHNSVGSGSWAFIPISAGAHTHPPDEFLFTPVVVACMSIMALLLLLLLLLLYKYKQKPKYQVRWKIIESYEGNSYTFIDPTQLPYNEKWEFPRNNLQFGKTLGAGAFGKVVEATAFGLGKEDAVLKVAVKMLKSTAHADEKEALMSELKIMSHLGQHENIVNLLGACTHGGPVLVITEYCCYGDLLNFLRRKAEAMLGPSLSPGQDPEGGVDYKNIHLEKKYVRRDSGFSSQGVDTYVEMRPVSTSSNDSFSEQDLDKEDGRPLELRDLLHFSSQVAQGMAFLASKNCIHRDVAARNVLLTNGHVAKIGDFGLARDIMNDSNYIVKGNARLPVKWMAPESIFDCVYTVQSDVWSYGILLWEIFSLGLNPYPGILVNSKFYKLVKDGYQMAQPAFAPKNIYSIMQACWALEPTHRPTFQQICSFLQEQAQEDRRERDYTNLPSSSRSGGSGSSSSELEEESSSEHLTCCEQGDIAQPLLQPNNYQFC

[4] = biological target: T1, Vascular endothelial growth factor receptor 2; test: Inhibition of VEGF-stimulated VEGFR2 phosphorylation in human HUVEC cells at 100 nM preincubated for 2 hrs followed by VEGF stimulation by Western blot analysis; type: cell-based
Procedure, shortened: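 HUVECs pretreated 2 h with compound or DMSO, then stimulated with VEGF (50 ng/ml). Cells lysed in ice-cold RIPA and protein measured by BCA. Lysates run on SDS-PAGE and immunoblotted for phospho-VEGFR-2, with total VEGFR-2 as loading control. Detection by ECL.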

[5] = AUC (0 to t) in Sprague-Dawley rat at 2 mg/kg, iv by LC-MS/MS analysis; type: ADME, organism-based; conditions: in vivo
Procedure, shortened: (§1)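 Sprague–Dawley rats (N = 6) dosed with the hydrochloride salt, 2 mg/kg IV or 10 mg/kg PO. Jugular vein blood drawn at set time points and kept on ice. Plasma separated by centrifugation, stored at -80 °C, and quantified by LC-MS/MS.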

[6] = AUC (0 to t) in Sprague-Dawley rat at 10 mg/kg, po by LC-MS/MS analysis; type: ADME, organism-based; conditions: in vivo
[7] = MRT (0 to t) in Sprague-Dawley rat at 10 mg/kg, po by LC-MS/MS analysis; type: ADME, organism-based; conditions: in vivo
Procedure, shortened: as §1

SMILES: Cc1c2ccc(N(C)c3ccnc(Nc4ccc(C(=O)Nc5ccccc5N)cc4)n3)cc2nn1C
- IC50 (Histone deacetylase): 4.6 µM
- inhibition [1]: 100%
- IC50 (HeLa): 1710 nM
- IC50 (MDA-MB-231): 3.74 µM
- IC50 (K562): 1820 nM
- IC50 (Histone deacetylase 1): 590 nM
- IC50 [2]: 88 nM
- IC50 [3]: 351 nM
- inhibition [4]: Active
- AUC(0-t) [5]: 2380 ng·h/mL
- AUC(0-t) [6]: 8570 ng·h/mL
- MRT last [7]: 2.54 h
